MrgX1 ag = human MrgX1 receptor agonism, primary screen. Q96LB2. MrgX1-HEK293 cells, Fluo-4 calcium fluorescence, agonist mode; active compounds read high. B-score at 10 µM. 0.44% of 310,000 active;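 active means calcium response B-score plate-corrected fluorescence ratio at least 3 library SD, with starting fluorescence B-score inside 5 SD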
Target sequence (Q96LB2 whole entry, looked up): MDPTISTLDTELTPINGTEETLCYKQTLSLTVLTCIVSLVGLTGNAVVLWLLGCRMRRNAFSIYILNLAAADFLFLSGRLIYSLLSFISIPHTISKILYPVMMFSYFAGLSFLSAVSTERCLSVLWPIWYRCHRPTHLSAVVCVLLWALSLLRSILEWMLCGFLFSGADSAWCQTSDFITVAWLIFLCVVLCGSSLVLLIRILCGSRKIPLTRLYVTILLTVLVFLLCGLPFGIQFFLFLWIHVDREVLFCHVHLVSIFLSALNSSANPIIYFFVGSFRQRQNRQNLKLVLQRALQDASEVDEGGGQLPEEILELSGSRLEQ
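System: HEK293 cells stably expressing human MrgX1 receptor; Dosing: test compound in the initial addition of three; Schedule: overnight plating, then 30 min 37 °C plus 30 min room-temperature dye loading; Detection: kinetic calcium dye fluorescence, Fluo-4 NW; Controls: per-plate positive and negative controls for Z′ factor.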
MrgX1 PAM = allosterically activates human MrgX1 receptor signaling. Q96LB2. MrgX1-HEK293, Fluo-4 calcium flux, FDSS; active compounds read high. B-score at 10 µM. 0.63% of 310,000 active;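 active means plate-corrected calcium response at least 3 library SD above typical, normal starting fluorescence, not activating the receptor alone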;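 further: compound read alongside a low EC10 to EC30 dose of BAM8-22 agonist; peak minus trough fluorescence over baseline measured at the second addition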
RGS4 pot = RGS4 potentiation or activation; HEK293 M3R/inducible RGS4, carbachol calcium flux Fluo4; active compounds read low; B-score at 10 µM; 0.92% of 310,000 active;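 active means B-score of the integrated calcium signal more than 4 SD below the library mean, with starting fluorescence not abnormally high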;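 further: negative B-score means reduced calcium response which marks RGS4 activation or potentiation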
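Material: Inducible-RGS4 HEK293 cells carrying M3 receptor; also added: carbachol at ECmax as muscarinic agonist stimulus; incubation: compound preincubation 20 min at room temperature before agonist; signal: Fluo4-AM (2 µM) calcium-flux fluorescence, kinetic read; measure: integrated calcium ratio converted to B score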
MrgX1 antagonist = human MrgX1 receptor antagonism, primary screen | Q96LB2 | MRGX1-HEK293 calcium flux, Fluo-4, BAM8-22 antagonism; active compounds read low | B-score at 10 µM | 1.3% of 310,000 active;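 active means calcium-response B-score plate-corrected more than 3 library SD below zero, starting fluorescence within 5 deviations, no agonist response on first addition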;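 further: peak minus trough fluorescence over baseline after final BAM8-22 challenge near maximal dose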
RGS4 block = human RGS4 inhibition; HEK293 M3R/RGS4 inducible, Fluo-4 calcium flux; active compounds read high; triggered by carbachol at its EC20; B-score at 10 µM; 0.45% of 310,000 active; AID 463165;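 active means B-score, a plate-corrected calcium signal, over three deviations above library mean, with baseline fluorescence within five deviations of library mean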;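 further: RGS4 expression induced by doxycycline in cells with stable M3 receptor; B-score is computed from the integrated fluorescence ratio over baseline after carbachol; higher B-score means a larger calcium signal and so more RGS4 inhibition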
Target sequence (P49798 whole entry, looked up): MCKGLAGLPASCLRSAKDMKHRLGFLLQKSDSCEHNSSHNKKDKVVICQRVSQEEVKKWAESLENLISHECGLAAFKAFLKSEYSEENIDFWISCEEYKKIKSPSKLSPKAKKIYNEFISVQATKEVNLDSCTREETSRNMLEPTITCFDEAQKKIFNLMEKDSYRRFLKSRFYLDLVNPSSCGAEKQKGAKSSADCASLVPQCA
Numbers without * were called inactive. Most compounds without a hit are left out; they make up all but 3.5% or so of the library.

O=C(O)Cc1sc(N/N=C\c2ccncc2)nc1-c1ccccc1 was read as MrgX1 ag inactive, MrgX1 PAM inactive, RGS4 pot inactive, MrgX1 antagonist -5.8* and RGS4 block inactive.
`C=CCn1c(COc2cc(C)ccc2C(C)C)nnc1SCC(=O)c1c(N)n(C)c(=O)n(C)c1=O` gave MrgX1 ag inactive, MrgX1 PAM inactive, RGS4 pot inactive, MrgX1 antagonist -4.7* and RGS4 block inactive.
For Cc1cc(NC(=NC2CC2)c2ccccc2F)n(-c2ccccc2)n1 the results were MrgX1 ag inactive, MrgX1 PAM inactive, RGS4 pot inactive, MrgX1 antagonist inactive and RGS4 block inactive.
For CC(=O)Nc1sc2c(c1C(c1ccccc1Cl)N1CCN(CCO)CC1)CCCC2 (configuration not stated) the results were MrgX1 ag inactive, MrgX1 PAM inactive, RGS4 pot -7.5*, MrgX1 antagonist inactive and RGS4 block inactive.
For CNC(=O)C(=O)NCCN1CCN(S(=O)(=O)c2ccc3ccccc3c2)CC1 the results were MrgX1 ag inactive, MrgX1 PAM inactive, RGS4 pot inactive, MrgX1 antagonist inactive and RGS4 block inactive.
COCCCn1c(SCC(=O)OC2CCCCC2)nnc1-c1ccco1 was read as MrgX1 ag inactive, MrgX1 PAM inactive, RGS4 pot inactive, MrgX1 antagonist inactive and RGS4 block inactive.
For Cc1c(O)c(S(=O)c2ccccc2)c(=O)n(-c2ccccc2)c1-c1ccccc1 (configuration not stated) the results were MrgX1 ag inactive, MrgX1 PAM inactive, RGS4 pot inactive, MrgX1 antagonist inactive and RGS4 block inactive.
For CC(=O)Nc1ccc(S(=O)(=O)Nc2cc([N+](=O)[O-])ccc2C)cc1 the results were MrgX1 ag inactive, MrgX1 PAM inactive, RGS4 pot inactive, MrgX1 antagonist inactive and RGS4 block inactive.
COc1ccc2sc(N(CCCN(C)C)C(=O)c3ccc(S(=O)(=O)N4CCCC4)cc3)nc2c1 was read as MrgX1 ag inactive, MrgX1 PAM inactive, RGS4 pot -7.2*, MrgX1 antagonist inactive and RGS4 block inactive.
`O=C(Cn1c(=O)c2cccn2c2ccccc21)Nc1cc(F)ccc1F` gave MrgX1 ag inactive, MrgX1 PAM inactive, RGS4 pot inactive, MrgX1 antagonist inactive and RGS4 block inactive.
For CCSc1c([N+](=O)[O-])c(=O)n(-c2ccccc2)c2ccccc12 the results were MrgX1 ag inactive, MrgX1 PAM inactive, RGS4 pot inactive, MrgX1 antagonist inactive and RGS4 block inactive.
For CCCN1C2=C(C(=O)CC(C)(C)C2)C(c2ccc(F)cc2)C2=C1c1ccccc1C2=O (configuration not stated) the results were MrgX1 ag inactive, MrgX1 PAM inactive, RGS4 pot inactive, MrgX1 antagonist -8.7* and RGS4 block inactive.
For O=C(Cc1c(Cl)cccc1Cl)NC1=NCCS1 the results were MrgX1 ag inactive, MrgX1 PAM inactive, RGS4 pot inactive, MrgX1 antagonist inactive and RGS4 block inactive.
Cc1cc2ncn(-c3ncccc3[N+](=O)[O-])c2cc1C was read as MrgX1 ag 27*, MrgX1 PAM inactive, RGS4 pot inactive, MrgX1 antagonist inactive and RGS4 block inactive.
CCC1CCCCN1S(=O)(=O)c1ccc2c(c1)CCN2C(=O)C1CCC1 (configuration not stated) was read as MrgX1 ag inactive, MrgX1 PAM inactive, RGS4 pot inactive, MrgX1 antagonist inactive and RGS4 block inactive.
`CC(C)(C)C(=O)NC(=S)NNC(=O)C(c1ccccc1)c1ccccc1` gave MrgX1 ag 156*, MrgX1 PAM inactive, RGS4 pot -7.4*, MrgX1 antagonist inactive and RGS4 block inactive.
`O=C(Nc1cccc(NC(=O)c2ccc(-c3ccc(Br)cc3)o2)c1)c1ccccc1` gave MrgX1 ag inactive, MrgX1 PAM inactive, RGS4 pot inactive, MrgX1 antagonist -4.6* and RGS4 block inactive.
COc1cccc(CNc2cccc3cccnc23)c1O was read as MrgX1 ag inactive, MrgX1 PAM 15*, RGS4 pot inactive, MrgX1 antagonist inactive and RGS4 block inactive.
NC(=O)NCc1cccs1 was read as MrgX1 ag inactive, MrgX1 PAM inactive, RGS4 pot inactive, MrgX1 antagonist inactive and RGS4 block inactive.
CCNC(=O)/C(C#N)=C/c1c(N2CCN(c3cccc(Cl)c3)CC2)nc2c(C)cccn2c1=O was read as MrgX1 ag inactive, MrgX1 PAM inactive, RGS4 pot -11*, MrgX1 antagonist inactive and RGS4 block inactive.
For COc1ccc(C(CCN2CCCCC2)c2c(OC)cc(OC)c3c(-c4ccccc4)cc(=O)oc23)cc1 (configuration not stated) the results were MrgX1 ag inactive, MrgX1 PAM 14*, RGS4 pot inactive, MrgX1 antagonist inactive and RGS4 block inactive.
COc1ccc(-n2nc(C(=O)NCC(=O)NCCCN3CCOCC3)c3ccccc3c2=O)cc1OC was read as MrgX1 ag inactive, MrgX1 PAM inactive, RGS4 pot inactive, MrgX1 antagonist inactive and RGS4 block inactive.
CN(C(=S)Nc1ccc(SC(F)F)cc1)C(c1ccccc1)c1ccccc1 was read as MrgX1 ag inactive, MrgX1 PAM inactive, RGS4 pot -7.4*, MrgX1 antagonist inactive and RGS4 block inactive.
`Cc1ccc(NC(=O)c2c(Cl)nc3ccccn23)cc1` gave MrgX1 ag inactive, MrgX1 PAM inactive, RGS4 pot inactive, MrgX1 antagonist inactive and RGS4 block inactive.
`CCN(CC(=O)NCc1ccc(F)cc1)C(=O)/C=C/c1ccc(S(=O)(=O)N(CC)CC)cc1` gave MrgX1 ag inactive, MrgX1 PAM inactive, RGS4 pot inactive, MrgX1 antagonist inactive and RGS4 block inactive.
`CCOc1cc(C(=O)NCc2ccccc2)ccc1OCC(=O)N1CCOCC1` gave MrgX1 ag inactive, MrgX1 PAM inactive, RGS4 pot inactive, MrgX1 antagonist inactive and RGS4 block inactive.
Screening COc1cc(/C=C2\C(=N)N3N=CSC3=NC2=O)ccc1OS(=O)(=O)c1ccccc1[N+](=O)[O-] returned MrgX1 ag 39*, MrgX1 PAM inactive, RGS4 pot inactive, MrgX1 antagonist inactive and RGS4 block inactive.
For CCOC(=O)COc1nc(-c2ccc(C)cc2)cc(-c2ccco2)c1C#N the results were MrgX1 ag inactive, MrgX1 PAM inactive, RGS4 pot inactive, MrgX1 antagonist inactive and RGS4 block inactive.
`O=C(NN1C(=O)C2C(c3ccccc3)C=CC(c3ccccc3)C2C1=O)c1cccc(Br)c1` (configuration not stated) gave MrgX1 ag inactive, MrgX1 PAM inactive, RGS4 pot -10*, MrgX1 antagonist inactive and RGS4 block inactive.
`O=[N+]([O-])c1cccc(S(=O)(=O)N/N=C/c2ccc(O)cc2)c1` gave MrgX1 ag inactive, MrgX1 PAM 6.6*, RGS4 pot inactive, MrgX1 antagonist inactive and RGS4 block inactive.
For CC1=NN(c2ccccc2)C(=O)C1N=Nc1cccc(O)c1 (configuration not stated) the results were MrgX1 ag inactive, MrgX1 PAM inactive, RGS4 pot inactive, MrgX1 antagonist inactive and RGS4 block inactive.

Screening data from PubChem.
